Assay [1] has as its target T1, Acetylcholinesterase (Homo sapiens, UniProt P22303). Kind of assay: Inhibition of AChE (unknown origin) using acetylthiocholine iodide as substrate […] measured after 30 mins by Ellman method. In general terms: Ellman's reagent forms a yellow product with free thiols.
Assay [2] has as its target T1, Acetylcholinesterase. Kind of assay: Inhibition of AChE (unknown origin) using acetylthiocholine iodide as substrate at 0.5 mM preincubated for 30 mins before substrate addition measured after 30 mins by Ellman method relative to control.
The target of assay [3] is T2, Cholinesterase (Homo sapiens, UniProt P06276). Put plainly: Inhibition of BChE (unknown origin) using butyrylthiocholine chloride as substrate at 0.5 mM preincubated for 30 mins before substrate addition measured after 30 mins by Ellman method relative to control.
Assay [4] deals with Cholinesterases; ACHE & BCHE (Homo sapiens) (UniProt P06276+P22303). Put plainly: Selectivity ratio of IC50 for AChE (unknown origin) to IC50 for BChE (unknown origin). Put shortly: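 Ratio of IC50 for AChE to IC50 for BChE, both measured by Ellman assay. Each IC50 is the mean of three independent experiments.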
Assay [5] addresses T2, Cholinesterase. Put plainly: Inhibition of BChE (unknown origin) using butyrylthiocholine chloride as substrate […] measured after 30 mins by Ellman method.
Assay [6] concerns the target T1, Acetylcholinesterase. Put plainly: Inhibition of AChE (unknown origin) using acetylthiocholine iodide as substrate at 0.25 mM preincubated for 30 mins before substrate addition measured after 30 mins by Ellman method relative to control.
The target of assay [7] is T2, Cholinesterase. Put plainly: Inhibition of BChE (unknown origin) using butyrylthiocholine chloride as substrate at 0.25 mM preincubated for 30 mins before substrate addition measured after 30 mins by Ellman method relative to control.

This is an account of results in ChEMBL document CHEMBL3603773, “Synthesis of novel triazoles and a tetrazole of escitalopram as cholinesterase inhibitors” (Bioorg Med Chem, 2015).

Sequence of Cholinesterases; ACHE & BCHE (Homo sapiens) (P06276 whole entry, looked up): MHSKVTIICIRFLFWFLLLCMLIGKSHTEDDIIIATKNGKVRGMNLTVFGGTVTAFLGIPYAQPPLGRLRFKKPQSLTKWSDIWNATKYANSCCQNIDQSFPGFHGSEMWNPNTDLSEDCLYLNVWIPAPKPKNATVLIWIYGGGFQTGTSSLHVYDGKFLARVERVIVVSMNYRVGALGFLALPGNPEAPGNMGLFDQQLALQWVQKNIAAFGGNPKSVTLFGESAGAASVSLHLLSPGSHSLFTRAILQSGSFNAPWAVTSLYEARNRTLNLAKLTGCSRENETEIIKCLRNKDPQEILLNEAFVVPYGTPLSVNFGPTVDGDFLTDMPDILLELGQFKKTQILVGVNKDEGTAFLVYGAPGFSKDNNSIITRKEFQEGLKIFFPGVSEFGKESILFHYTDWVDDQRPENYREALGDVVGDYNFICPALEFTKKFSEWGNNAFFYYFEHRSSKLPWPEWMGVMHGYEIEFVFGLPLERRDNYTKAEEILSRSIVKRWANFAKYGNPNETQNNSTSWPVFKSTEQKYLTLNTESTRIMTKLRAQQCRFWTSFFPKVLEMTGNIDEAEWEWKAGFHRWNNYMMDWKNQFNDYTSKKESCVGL
Sequence of Cholinesterases; ACHE & BCHE (Homo sapiens) (P22303 whole entry, looked up): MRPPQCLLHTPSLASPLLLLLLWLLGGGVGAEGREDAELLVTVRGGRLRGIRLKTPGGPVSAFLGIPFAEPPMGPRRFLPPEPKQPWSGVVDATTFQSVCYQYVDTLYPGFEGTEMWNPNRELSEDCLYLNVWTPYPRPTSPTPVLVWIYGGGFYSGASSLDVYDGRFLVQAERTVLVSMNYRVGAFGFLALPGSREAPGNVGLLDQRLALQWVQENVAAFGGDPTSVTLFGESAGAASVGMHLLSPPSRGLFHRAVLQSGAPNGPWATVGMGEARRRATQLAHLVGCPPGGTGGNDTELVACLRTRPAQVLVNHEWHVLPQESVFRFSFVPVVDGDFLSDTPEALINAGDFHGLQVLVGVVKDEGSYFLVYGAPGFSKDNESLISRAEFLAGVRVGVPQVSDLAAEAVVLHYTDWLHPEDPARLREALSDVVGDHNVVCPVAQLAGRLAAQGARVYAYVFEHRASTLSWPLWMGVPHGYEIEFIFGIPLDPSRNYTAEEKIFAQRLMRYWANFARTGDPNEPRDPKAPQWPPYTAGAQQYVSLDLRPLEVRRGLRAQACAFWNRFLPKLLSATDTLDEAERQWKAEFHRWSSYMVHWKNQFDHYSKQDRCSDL
T2 sequence (P06276 whole entry): as the sequence (P06276 whole entry, looked up) above
T1 sequence (P22303 whole entry): as the sequence (P22303 whole entry, looked up) above

Consider `CN(C)CCC[C@@]1(c2ccc(F)cc2)OCc2cc(-c3nnc(-c4ccc(Cl)cc4)[nH]3)ccc21`, for which the half-maximal inhibitory concentration (IC50) (commonly the midpoint of a concentration-inhibition curve) on Acetylcholinesterase [1] was 6.71 µM; against Cholinesterase [5], 151 µM. The inhibition (in general, the relative decrease from the control value, in per cent) worked out at 91.6% against Acetylcholinesterase [2] and 73.7% on Cholinesterase [3]. For the same compound, in assay [4], the Ratio IC50 was found to be 0.044.

For `Cc1ccccc1-c1nnc(-c2ccc3c(c2)CO[C@@]3(CCCN(C)C)c2ccc(F)cc2)[nH]1`, the values for the IC50 against Acetylcholinesterase [1] and against Cholinesterase [5] were 9.52 µM and 99.7 µM, respectively. Moreover, the inhibition stood at 88.6% at Acetylcholinesterase [2] and 85% against Cholinesterase [3]. The Ratio IC50 in assay [4] worked out at 0.095.

Turning to `CN(C)CCC[C@@]1(c2ccc(F)cc2)OCc2cc(-c3nnc(-c4ccc(F)cc4)[nH]3)ccc21`, the concentration for half-maximal inhibition (IC50) worked out at 261 µM against Acetylcholinesterase [1] and 5.31 µM on Cholinesterase [5]. Besides, the inhibition against Acetylcholinesterase [2] was 71.5%; against Cholinesterase [3], 92.5%. Moreover, the Ratio IC50 in assay [4] turned out to be 49.1.

Take `CN(C)CCC[C@@]1(c2ccc(F)cc2)OCc2cc(-c3nnc(-c4ccccc4)[nH]3)ccc21`: the values for the IC50 on Acetylcholinesterase [1] and against Cholinesterase [5] were > 500 µM and 129 µM, respectively. In addition, the inhibition is 30.4% against Acetylcholinesterase [2] and 81.8% on Cholinesterase [3]. Moreover, the Ratio IC50 in assay [4] is > 3.88.

Regarding `CN(C)CCC[C@@]1(c2ccc(F)cc2)OCc2cc(-c3nnc(-c4ccccc4I)[nH]3)ccc21`, the values for the IC50 against Acetylcholinesterase [1] and on Cholinesterase [5] were 310 µM and 25.9 µM, respectively. Besides, the inhibition on Acetylcholinesterase [2] came to 72.3%; against Cholinesterase [3], 84.5%. Moreover, the Ratio IC50 in assay [4] came out at 12.

In the case of `CN(C)CCC[C@@]1(c2ccc(F)cc2)OCc2cc(-c3nnc(-c4ccccc4Cl)[nH]3)ccc21`, the figures for the inhibition on Acetylcholinesterase [2] and at Cholinesterase [3] were 19.5% and 79.6%, respectively. On Cholinesterase [5], this compound returned a half-maximal inhibitory concentration (IC50) of 81.4 µM.

`Cc1cccc(-c2nnc(-c3ccc4c(c3)CO[C@@]4(CCCN(C)C)c3ccc(F)cc3)[nH]2)c1`: the IC50 on Acetylcholinesterase [1] came to 133 µM; on Cholinesterase [5], 89.2 µM. In addition, the inhibition came out at 88.1% against Acetylcholinesterase [2] and 71.5% against Cholinesterase [3]. For the same compound, the Ratio IC50 in assay [4] is 1.49.

As for `CN(C)CCC[C@@]1(c2ccc(F)cc2)OCc2cc(-c3nnc(-c4ccccc4Br)[nH]3)ccc21`, the inhibition was 19.4% on Acetylcholinesterase [2] and 75% on Cholinesterase [3]. Besides, at Cholinesterase [5], the IC50 came to 141 µM.

As for `CN(C)CCC[C@@]1(c2ccc(F)cc2)OCc2cc(-c3nnc(-c4ccccc4N)[nH]3)ccc21`, the IC50 on Acetylcholinesterase [1] was 360 µM; on Cholinesterase [5] it was 111 µM. Moreover, the inhibition at Acetylcholinesterase [2] came out at 70.2%; at Cholinesterase [3], 71.7%. Also, in assay [4], the Ratio IC50 was 3.25.

Consider `CN(C)CCC[C@@]1(c2ccc(F)cc2)OCc2cc(-c3nnc(-c4cccc(Br)c4)[nH]3)ccc21`, for which the results for the 50% inhibitory concentration (IC50) against Acetylcholinesterase [1] and against Cholinesterase [5] were < 500 µM and 78 µM, respectively. Further, the inhibition amounted to 37.9% at Acetylcholinesterase [2] and 85.5% against Cholinesterase [3]. Further, in assay [4], the Ratio IC50 is < 6.41.

In the case of `CN(C)CCC[C@@]1(c2ccc(F)cc2)OCc2cc(-c3nnc(-c4cccc(Cl)c4)[nH]3)ccc21`, the IC50 at Acetylcholinesterase [1] came out at 413 µM; at Cholinesterase [5], 26.5 µM. Further, the inhibition was found to be 57.4% at Acetylcholinesterase [2] and 79.9% against Cholinesterase [3]. Besides, in assay [4], the Ratio IC50 was 15.7.

As to `COc1cccc(-c2nnc(-c3ccc4c(c3)CO[C@@]4(CCCN(C)C)c3ccc(F)cc3)[nH]2)c1`, the IC50 against Acetylcholinesterase [1] stood at 124 µM; on Cholinesterase [5], 103 µM. The inhibition against Acetylcholinesterase [2] came out at 89.7%; on Cholinesterase [3], 91%. Moreover, the Ratio IC50 in assay [4] was 1.2.

As for `CN(C)CCC[C@@]1(c2ccc(F)cc2)OCc2cc(-c3nnc(-c4ccc(O)cc4)[nH]3)ccc21`, the figures for the IC50 on Acetylcholinesterase [1] and against Cholinesterase [5] were 388 µM and 140 µM, respectively. Moreover, the inhibition at Acetylcholinesterase [2] came to 59.2%; on Cholinesterase [3], 78.7%. In assay [4], the Ratio IC50 turned out to be 2.76.

Turning to `CN(C)CCC[C@@]1(c2ccc(F)cc2)OCc2cc(-c3nnc(-c4ccccc4O)[nH]3)ccc21`, the figures for the inhibition against Acetylcholinesterase [2] and at Cholinesterase [3] were 16.3% and 80.7%, respectively. At Cholinesterase [5], this compound displayed a half-maximal inhibitory concentration (IC50) of 102 µM.

With `CN(C)CCC[C@@]1(c2ccc(F)cc2)OCc2cc(-c3nnc(-c4ccc(Br)cc4)[nH]3)ccc21`, the figures for the inhibition against Acetylcholinesterase [2] and against Cholinesterase [3] were 15.6% and 50.6%, respectively. In addition, the half-inhibitory concentration (IC50) against Cholinesterase [5] turned out to be 492 µM.

As for `COc1cc(-c2nnc(-c3ccc4c(c3)CO[C@@]4(CCCN(C)C)c3ccc(F)cc3)[nH]2)ccc1O`, the IC50 against Acetylcholinesterase [1] is < 500 µM; on Cholinesterase [5] it was 24.1 µM. Also, the inhibition against Acetylcholinesterase [2] was 34.8%; against Cholinesterase [3], 88.6%. In addition, in assay [4], the Ratio IC50 was < 20.8.

With `CN(C)CCC[C@@]1(c2ccc(F)cc2)OCc2cc(-c3nnc(-c4ccccc4F)[nH]3)ccc21`, the half-inhibitory concentration (IC50) against Acetylcholinesterase [1] was determined as 188 µM; at Cholinesterase [5], 4.52 µM. Besides, the inhibition against Acetylcholinesterase [6] was determined as 62.1%; on Cholinesterase [7] it was 93.6%. Besides, the Ratio IC50 in assay [4] is 41.5.

Consider `CN(C)CCC[C@@]1(c2ccc(F)cc2)OCc2cc(-c3nnc(-c4cccc(O)c4)[nH]3)ccc21`, for which the IC50 against Acetylcholinesterase [1] was < 500 µM; against Cholinesterase [5], 119 µM. The inhibition against Acetylcholinesterase [6] turned out to be 39.3%; on Cholinesterase [7], 61.7%. In addition, in assay [4], the Ratio IC50 was < 4.22.

`CN(C)CCC[C@@]1(c2ccc(F)cc2)OCc2cc(-c3nnc(-c4cccc(F)c4)[nH]3)ccc21`: the IC50 is < 500 µM against Acetylcholinesterase [1] and 44.8 µM against Cholinesterase [5]. The inhibition against Acetylcholinesterase [2] is 32.2%; at Cholinesterase [3] it was 82.9%. Further, the Ratio IC50 in assay [4] is < 11.2.

Regarding `CN(C)CCC[C@@]1(c2ccc(F)cc2)OCc2cc(-c3nnc(-c4ccccc4[N+](=O)[O-])[nH]3)ccc21`, the inhibition worked out at 5.09% at Acetylcholinesterase [2] and 62.9% on Cholinesterase [3]. At Cholinesterase [5], this compound gave a half-maximal inhibitory concentration (IC50) of 297 µM.

Consider `CN(C)CCC[C@@]1(c2ccc(F)cc2)OCc2cc(-c3nnc(-c4ccc(I)cc4)[nH]3)ccc21`, for which the values for the IC50 at Acetylcholinesterase [1] and against Cholinesterase [5] were > 500 µM and 161 µM, respectively. The inhibition at Acetylcholinesterase [2] was 30.5%; on Cholinesterase [3] it was 85.6%. The Ratio IC50 in assay [4] is > 3.11.

Regarding `CN(C)CCC[C@@]1(c2ccc(F)cc2)OCc2cc(-c3nnc(-c4cccc(I)c4)[nH]3)ccc21`, the figures for the concentration for half-maximal inhibition (IC50) at Acetylcholinesterase [1] and against Cholinesterase [5] were > 500 µM and 188 µM, respectively. The inhibition amounted to 25.1% at Acetylcholinesterase [2] and 75.5% at Cholinesterase [3]. In addition, the Ratio IC50 in assay [4] is > 2.67.

For `CN(C)CCC[C@@]1(c2ccc(F)cc2)OCc2cc(-c3nnc(-c4ccc(N)cc4)[nH]3)ccc21`, the figures for the inhibition at Acetylcholinesterase [2] and against Cholinesterase [3] were 15.3% and 72.1%, respectively. Besides, the midpoint of inhibition at Cholinesterase [5], the IC50, lay at 119 µM.

Regarding `COc1ccccc1-c1nnc(-c2ccc3c(c2)CO[C@@]3(CCCN(C)C)c2ccc(F)cc2)[nH]1`, on Acetylcholinesterase [1], the half-inhibitory concentration (IC50) worked out at 161 µM. The inhibition against Acetylcholinesterase [2] was 80.4%; against Cholinesterase [3], -2.13%.

Turning to `Cc1ccc(-c2nnc(-c3ccc4c(c3)CO[C@@]4(CCCN(C)C)c3ccc(F)cc3)[nH]2)cc1`, the figures for the inhibition against Acetylcholinesterase [2] and against Cholinesterase [3] were 16% and 91%, respectively. The compound further registered an IC50 against Cholinesterase [5] of 152 µM.

As to `CN(C)CCC[C@@]1(c2ccc(F)cc2)OCc2cc(-c3nnc(-c4ccc([N+](=O)[O-])cc4)[nH]3)ccc21`, the inhibition was 16.2% on Acetylcholinesterase [2] and 69.7% at Cholinesterase [3]. For the same compound, at Cholinesterase [5], the IC50 was 106 µM.

`CN(C)CCC[C@@]1(c2ccc(F)cc2)OCc2cc(-c3nnc(-c4cccc(N)c4)[nH]3)ccc21`: the IC50 against Acetylcholinesterase [1] is > 500 µM; on Cholinesterase [5], 188 µM. For the same compound, the inhibition against Acetylcholinesterase [2] was determined as 29.9%; on Cholinesterase [3], 73.5%. The Ratio IC50 in assay [4] was > 2.67.

With `CN(C)CCC[C@@]1(c2ccc(F)cc2)OCc2cc(-c3nnc(-c4cccc([N+](=O)[O-])c4)[nH]3)ccc21`, the concentration for half-maximal inhibition (IC50) against Acetylcholinesterase [1] amounted to 138 µM; at Cholinesterase [5] it was 105 µM. Moreover, the inhibition against Acetylcholinesterase [2] was found to be 81.7%; against Cholinesterase [3] it was 79.2%. The Ratio IC50 in assay [4] turned out to be 1.32.

Turning to `COc1ccc(-c2nnc(-c3ccc4c(c3)CO[C@@]4(CCCN(C)C)c3ccc(F)cc3)[nH]2)cc1`, the inhibition against Acetylcholinesterase [2] was determined as 10.3%; against Cholinesterase [3], 81.2%. Moreover, the IC50 at Cholinesterase [5] came out at 168 µM.
